From ChEMBL document CHEMBL4382237, “Design, Synthesis, and Biological Evaluation of 2-Nitroimidazopyrazin-one/-es with Antitubercular and Antiparasitic Activity” (J Med Chem, 2018)
Values after ≈ are worked out from the molar mass of the structure shown.

Assays:
Giardia intestinalis = experiment: Antiparasitic activity against Giardia lamblia WB trophozoites after 24 to 48 hrs by CellTiter-Glo luminescent cell viability assay; conditions: Giardia duodenalis
Entamoeba histolytica = experiment: Antiparasitic activity against Entamoeba histolytica HM-1:IMSS trophozoites after 24 to 48 hrs by CellTiter-Glo luminescent cell viability assay; type: functional, organism-based
How it was run: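 Axenic trophozoites were kept in TYI-S-33 with penicillin (100 U/mL) and streptomycin (100 µg/mL) and harvested in log phase. 5000 parasites per well were exposed to a final 8-point two-fold series of 0.39–50 µM, from 10 mM DMSO stocks. Plates were incubated 24–48 h at 37 °C under anaerobic conditions. ATP luminescence viability was read in triplicate. Percent inhibition is given at the highest concentration tested.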

Clostridioides difficile = experiment: Antibacterial activity against Clostridium difficile 630 ATCC BAA-1382 by broth microdilution assay; type: functional
How it was run: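 Broth microdilution run essentially per an earlier report. MIC taken as the lowest concentration with no visible growth. Replicates typically agreed within one 2-fold dilution. The median MIC is reported, with a range where the median fell between two tested concentrations.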

[1] = system: Mycobacterium tuberculosis; experiment: Antibacterial activity against non-replicating Mycobacterium tuberculosis H37Rv after 5 days under hypoxic condition by resazurin dye-based fluorescence assay; type: functional; conditions: 120 h
How it was run: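 Same H37Rv inoculum (OD600 0.001, ~2 x 10^4 CFU/mL) in 7H9S with serially diluted compound. Plates held 5 days at 0.1% oxygen, then resazurin plus Tween-80 added.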

[2] = system: Mycobacterium tuberculosis; experiment: Antibacterial activity against Mycobacterium tuberculosis H37Rv after 5 days under normoxic condition by resazurin dye-based fluorescence assay; type: functional, organism-based
How it was run: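 H37Rv grown in 7H9/ADC/glycerol/Tyloxapol to mid-exponential phase, diluted to OD600 0.001 (~2 x 10^4 CFU/mL) in 7H9S with serially diluted compound. Incubated 5 days at 37 °C, then resazurin and Tween-80 added. Fluorescence (ex 530/em 590 nm) read after 24 h, normalised to no-drug and no-bacteria wells.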

[3] = system: Trypanosoma brucei brucei; experiment: Antiparasitic activity against bloodstream form of Trypanosoma brucei brucei strain 427 after 48 hrs by resazurin dye-based assay; type: functional, organism-based; conditions: strain 427, 48 h
HEK293 = experiment: Cytotoxicity against HEK293 cells after 24 hrs by resazurin dye-based fluorescence assay; type: cell-based; conditions: human, hek293, 24 h
How it was run: (§1)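 HEK293 (3000/well) and HepG2 (5000/well) were grown 24 h in DMEM with 10% FBS at 37 °C, 5% CO2. Cells were then exposed 24 h to a dilution series up to 100 µM (0.5% DMSO). 5 µM resazurin was added for 2 h, read at ex 560/em 590. 1% Triton X-100 served as lysis control. CC50 was derived from the curves.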

HepG2 = experiment: Cytotoxicity against human HepG2 cells after 24 hrs by resazurin dye-based fluorescence assay; type: cell-based; conditions: hepg2, 24 h; how it was run: as §1

SMILES: NC(=O)c1nc([N+](=O)[O-])cn1Cc1ccc(F)cc1
- IC50 (Giardia intestinalis): 4.1 to 50 µM
- IC50 (Entamoeba histolytica; read-out: IC50): > 25 µM
- MIC (Clostridioides difficile): > 64 µg/mL
- MIC [1]: > 32 µg/mL

SMILES: O=C(NCc1cccc(OC(F)(F)F)c1)c1ncc([N+](=O)[O-])[nH]1
- IC50 (Giardia intestinalis): 0.2 to 0.5 µM
- IC50 (Entamoeba histolytica; read-out: IC50): 2.2 to 4.5 µM
- MIC (Clostridioides difficile): 4 to 16 µg/mL (≈ 12.1 to 48.5 µM)
- MIC [1]: > 32 µg/mL

SMILES: Cc1ccc(COc2nc(C)cn3cc([N+](=O)[O-])nc23)cc1
- IC50 (Giardia intestinalis): 5.7 µM
- IC50 (Giardia intestinalis; read-out: pIC50 (converted)): 6.31 µM
- IC50 (Entamoeba histolytica; read-out: IC50): 30 µM
- IC50 (Entamoeba histolytica; read-out: pIC50 (converted)): 31.6 µM

SMILES: NNC(=O)c1nc([N+](=O)[O-])cn1Cc1ccc(OC(F)(F)F)cc1
- IC50 (Giardia intestinalis): 2.7 to 7.5 µM
- IC50 (Entamoeba histolytica; read-out: IC50): 10 to 45 µM
- MIC (Clostridioides difficile): 16 to 64 µg/mL (≈ 46.3 to 185 µM)
- MIC [1]: > 32 µg/mL

SMILES: CN(C)C(=O)c1nc([N+](=O)[O-])cn1Cc1ccc(OC(F)(F)F)cc1
- IC50 (Giardia intestinalis): 2.7 to 7.5 µM
- IC50 (Entamoeba histolytica; read-out: IC50): 10 to 45 µM
- MIC (Clostridioides difficile): 16 to 64 µg/mL (≈ 44.7 to 179 µM)
- MIC [1]: > 32 µg/mL

SMILES: Cc1nc(OCc2ccccc2OC(F)(F)F)c2nc([N+](=O)[O-])cn2c1C
- IC50 (Giardia intestinalis): > 50 µM
- IC50 (Giardia intestinalis; read-out: pIC50 (converted)): > 50.1 µM
- IC50 (Entamoeba histolytica; read-out: IC50): > 50 µM
- IC50 (Entamoeba histolytica; read-out: pIC50 (converted)): > 50.1 µM
- MIC [2]: >32 µg/mL
- MIC [1]: > 32 µg/mL
- IC50 ([3]; read-out: IC50): 1.9 µM
- IC50 ([3]; read-out: pIC50 (converted)): 2 µM

SMILES: Cc1cn2cc([N+](=O)[O-])nc2c(OCc2ccccc2OC(F)(F)F)n1
- IC50 (Giardia intestinalis): 5.7 µM
- IC50 (Giardia intestinalis; read-out: pIC50 (converted)): 6.31 µM
- IC50 (Entamoeba histolytica; read-out: IC50): > 50 µM
- IC50 (Entamoeba histolytica; read-out: pIC50 (converted)): > 50.1 µM
- MIC [2]: >32 µg/mL
- MIC [1]: > 32 µg/mL
- IC50 ([3]; read-out: IC50): 1.2 µM
- IC50 ([3]; read-out: pIC50 (converted)): 1.26 µM

SMILES: NC(=O)c1nc([N+](=O)[O-])cn1Cc1ccc(OC(F)(F)F)cc1
- IC50 (Giardia intestinalis): 4.1 to 50 µM
- IC50 (Entamoeba histolytica; read-out: IC50): > 25 µM
- MIC (Clostridioides difficile): > 64 µg/mL
- MIC [1]: > 32 µg/mL

SMILES: Cc1ccc(COc2nc(C)c(C)n3cc([N+](=O)[O-])nc23)cc1
- IC50 (Giardia intestinalis): 5.8 µM
- IC50 (Giardia intestinalis; read-out: pIC50 (converted)): 6.31 µM
- IC50 (Entamoeba histolytica; read-out: IC50): > 50 µM
- IC50 (Entamoeba histolytica; read-out: pIC50 (converted)): > 50.1 µM
- MIC [2]: >32 µg/mL
- MIC [1]: > 32 µg/mL
- IC50 ([3]; read-out: IC50): 2.2 µM
- IC50 ([3]; read-out: pIC50 (converted)): 2.51 µM

SMILES: NC(=O)c1nc([N+](=O)[O-])cn1Cc1ccccc1
- IC50 (Giardia intestinalis): 4.1 to 50 µM
- IC50 (Entamoeba histolytica; read-out: IC50): > 25 µM
- MIC (Clostridioides difficile): > 64 µg/mL
- MIC [1]: > 32 µg/mL

SMILES: CC(=O)OCCOc1nc(-c2ccccc2)cn2cc([N+](=O)[O-])nc12
- IC50 (Giardia intestinalis): 1.9 µM
- IC50 (Giardia intestinalis; read-out: pIC50 (converted)): 2 µM
- IC50 (Entamoeba histolytica; read-out: IC50): > 50 µM
- IC50 (Entamoeba histolytica; read-out: pIC50 (converted)): > 50.1 µM
- MIC [1]: > 32 µg/mL
- IC50 ([3]; read-out: IC50): 1.5 µM
- IC50 ([3]; read-out: pIC50 (converted)): 1.58 µM

SMILES: Cc1ncc([N+](=O)[O-])n1CCO [METRONIDAZOLE]
- IC50 (Giardia intestinalis): 7.2 µM
- IC50 (Giardia intestinalis; read-out: pIC50 (converted)): 7.94 µM
- IC50 (Entamoeba histolytica; read-out: IC50): 4.3 µM
- IC50 (Entamoeba histolytica; read-out: pIC50 (converted)): 3.98 µM
- MIC (Clostridioides difficile): 0.5 µg/mL (≈ 2.92 µM)
- MIC [1]: > 32 µg/mL
- IC50 ([3]; read-out: IC50): > 40 µM
- IC50 ([3]; read-out: pIC50 (converted)): > 39.8 µM

SMILES: CCOC(=O)c1nc([N+](=O)[O-])cn1Cc1ccc(OC(F)(F)F)cc1
- IC50 (Giardia intestinalis): 2.7 to 7.5 µM
- IC50 (Entamoeba histolytica; read-out: IC50): 10 to 45 µM
- MIC (Clostridioides difficile): 16 to 64 µg/mL (≈ 44.5 to 178 µM)
- MIC [1]: > 32 µg/mL

SMILES: Cc1c(C)n2cc([N+](=O)[O-])nc2c(=O)n1Cc1cccc(OC(F)(F)F)c1
- IC50 (Giardia intestinalis): 1.7 µM
- IC50 (Giardia intestinalis; read-out: pIC50 (converted)): 1.58 µM
- IC50 (Entamoeba histolytica; read-out: IC50): 15 µM
- IC50 (Entamoeba histolytica; read-out: pIC50 (converted)): 15.8 µM
- MIC [2]: 1 µg/mL (≈ 2.62 µM)
- MIC [1]: 16 to 32 µg/mL (≈ 41.9 to 83.7 µM)
- IC50 ([3]; read-out: IC50): 0.4 µM
- IC50 ([3]; read-out: pIC50 (converted)): 0.398 µM
- CC50 (HEK293): 50.6 to 74.5 µM
- CC50 (HepG2): 26 to 80 µM

SMILES: Cc1cn2cc([N+](=O)[O-])nc2c(=O)n1CCO
- IC50 (Giardia intestinalis): > 50 µM
- IC50 (Giardia intestinalis; read-out: pIC50 (converted)): > 50.1 µM
- IC50 (Entamoeba histolytica; read-out: IC50): > 50 µM
- IC50 (Entamoeba histolytica; read-out: pIC50 (converted)): > 50.1 µM
- MIC [1]: > 32 µg/mL
- IC50 ([3]; read-out: IC50): 4.6 µM
- IC50 ([3]; read-out: pIC50 (converted)): 5.01 µM

SMILES: Cc1cn2cc([N+](=O)[O-])nc2c(=O)n1Cc1ccccc1OC(F)(F)F
- IC50 (Giardia intestinalis): 3.3 µM
- IC50 (Giardia intestinalis; read-out: pIC50 (converted)): 3.16 µM
- IC50 (Entamoeba histolytica; read-out: IC50): 9.1 µM
- IC50 (Entamoeba histolytica; read-out: pIC50 (converted)): 10 µM
- MIC [2]: >32 µg/mL
- MIC [1]: > 32 µg/mL
- IC50 ([3]; read-out: IC50): 2.1 µM
- IC50 ([3]; read-out: pIC50 (converted)): 2 µM

SMILES: CNC(=O)c1nc([N+](=O)[O-])cn1Cc1ccc(OC(F)(F)F)cc1
- IC50 (Giardia intestinalis): 2.7 to 7.5 µM
- IC50 (Entamoeba histolytica; read-out: IC50): 10 to 45 µM
- MIC (Clostridioides difficile): 16 to 64 µg/mL (≈ 46.5 to 186 µM)
- MIC [1]: > 32 µg/mL

SMILES: O=[N+]([O-])c1cn2cc(-c3ccccc3)nc(OCCO)c2n1
- IC50 (Giardia intestinalis): 5.2 µM
- IC50 (Giardia intestinalis; read-out: pIC50 (converted)): 5.01 µM
- IC50 (Entamoeba histolytica; read-out: IC50): > 50 µM
- IC50 (Entamoeba histolytica; read-out: pIC50 (converted)): > 50.1 µM
- MIC [1]: > 32 µg/mL
- IC50 ([3]; read-out: IC50): 1.1 µM
- IC50 ([3]; read-out: pIC50 (converted)): 1 µM
